Reference: ChEMBL document CHEMBL4513216, “Probing the Open Global Health Chemical Diversity Library for Multistage-Active Starting Points for Next-Generation Antimalarials” (ACS Infect Dis, 2020)

Experiment: Toxicity liver stage against HepG2, at 10uM
Format: cell-based
Set-up: test concentration 10 uM, cell line HepG2-A16-CD81EGFP
Conditions: human, HepG2-A16-CD81EGFP cells; read-out: INHIBITION
Method in brief: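 Uninfected HepG2-A16-CD81EGFP cells, 3 × 10^3 per well, 1536-well, plated on prespotted compound at 10 μM final, parasite-free screening media added to match infected plates; puromycin 10 μM positive, DMSO 0.5% negative; run in parallel with 48 h PbLuc assay at 37 °C, 5% CO2; viability by CellTiter-Glo luminescence, normalized to controls.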

| Compound | cytotoxicity at 10 µM [%] |
| --- | --- |
| Cc1ncoc1C(=O)N1CCOC(Cc2ccccc2)C1 (centres undefined) | 2.23 |
| CN(Cc1cc(C[C@@H]2C[C@H](N)C2(C)C)no1)c1ccccc1 | -1.8 |
| c1ccc(CNC[C@H]2COCc3nc4cccnc4n32)cc1 | -1.84 |
| CN(C)CCCNC(=O)c1cc(-c2ccc3c(c2)CCO3)n[nH]1 | -12.8 |
| N#Cc1ccc(OC2CCN(C(=O)c3cncc(Br)c3)CC2)nc1 | 3.05 |
| c1ccc(-c2nnc3sc(CCN4CCCC4)nn23)cc1 | 6.04 |
| Oc1nnc(-c2cccs2)c2sc(N3CCCCC3)nc12 | 7.52 |
| Cc1cc(O)c(OCC(=O)Nc2nc3c(s2)CCCCC3)cn1 | 3.93 |
| Cn1ncc2c1NC(=O)CC2c1ccccc1Cl (centres undefined) | 55.7 |
| Cn1ccnc1-c1nc(N2CCCCC2)ncc1-c1ccccc1F | 12.4 |
| CN(C)c1cc(C2CCCN(S(=O)(=O)C3CCCC3)C2)ccn1 (centres undefined) | -20.8 |
| Cn1nccc1CCC(=O)N1CCC(c2cnccn2)CC1 | -21.7 |
| O=C(NCCCO)Nc1cnc2cc(Cl)ccc2c1O | 2.05 |
| Oc1nc(N2CCOCC2)nc2c1CCN(Cc1cccc(F)c1)CC2 | -8.08 |
| NC(=O)C1(CCCc2ccccn2)CCCN(Cc2ccncc2)C1 (centres undefined) | -4.8 |
| Cc1cc(C)c2cc(CNCc3ccc(C)o3)c3nn(C)c(=O)n3c2c1 | -1.83 |
| Cc1nc(C)c(C(=O)Nc2cnn(CC(=O)NC3CCCC3)c2)s1 | -3.33 |
| O=C(N[C@@H]1CN(CCc2ccc(F)cc2)C[C@H]1O)c1cscn1 | -3.08 |
| COc1ccc(CN2CCC(c3nnc(-c4scnc4C)o3)CC2)cc1 | -5.03 |
| CN(C)[C@@H]1CN(C(=O)COc2cccc(F)c2)C[C@H]1O | -10.4 |
| COC(=O)CNC(=O)c1nc(-c2ccccc2OC)c2cnccn12 | 8.6 |
| CC(C)NC(=O)N1CCCCC1c1nnc2n1CCNC2 (centres undefined) | 14.3 |

| Compound | cytotoxicity at 10 µM [%] |
| --- | --- |
| O=C(NCc1nnc2n1CCCCC2)N(CC1CCOC1)C1CC1 (centres undefined) | 5.63 |
| O=C(CCn1cncn1)NCC1CCOC1 (centres undefined) | -43.4 |
| Cc1cc(C)n(CCN2CCC(N(C)Cc3nnc(C)n3C)C2)n1 (centres undefined) | 2.35 |
| CN(C)C1(CNC(=O)c2c(O)cc(Cl)cc2Cl)CCOCC1 | -9.46 |
| CCN(CC)S(=O)(=O)c1ccc(CNC(=O)N2CCCCCC2)cc1 | -2.9 |
| O=C(CN1CCOCC1)N1CCN(C2CCc3ccc(F)cc32)CC1 (centres undefined) | 6.24 |
| CC(CCN1CCCC1=O)NCc1cnc(C2CCC2)s1 (centres undefined) | -0.743 |
| COc1ccc(CCCC(=O)N2CCCC(n3cncn3)C2)cc1 (centres undefined) | -6.96 |
| c1ccc2sc(N3CCCC(Cn4cncn4)C3)nc2c1 (centres undefined) | -40.1 |
| CC(C)n1nc2c(cc1=O)CN(Cc1nc(-c3ccco3)no1)CC2 | 2.35 |
| OCC1CCN(c2ccc(NCc3ccsc3)nc2)CC1 | 8.94 |
| CNC(=O)NC(=O)CSC(C)c1ccccc1F (centres undefined) | -14.4 |
| Cc1cc(C2CCCN2C(=O)NCc2cccnc2)on1 (centres undefined) | 0.458 |
| O=C(NCC1CCCCC1)NC1CCCc2c1cnn2CCO (centres undefined) | -2.92 |
| CCN(CC1CCCO1)C(=O)Nc1cccc(N2CCOCC2)c1 (centres undefined) | 8.44 |
| CCOCCN1CCN(Cc2nc(C)no2)CC1CC (centres undefined) | 13.1 |
| CC(C)c1noc(CN(Cc2ccccc2)C2CC2)n1 | 0.563 |
| Cc1cc(NCc2ccccc2CN2CCCCC2)n2ncnc2n1 | -1.86 |
| O=C(Nc1nnc(C2CC2)s1)NC1CCOc2ccccc21 (centres undefined) | 24.2 |
| Cc1ccc(C2CN(C(=O)c3c(C)cc(C)[nH]c3=O)CCO2)c(C)c1 (centres undefined) | -19.8 |
| CS(=O)(=O)CCC(=O)N(Cc1c(F)cccc1F)C1CCCC1 | -12.9 |
| O=C(NCCCNC(=O)C1CCC1)NCCn1cccc1 | 0.215 |

| Compound | cytotoxicity at 10 µM [%] |
| --- | --- |
| CC(C)c1nc(S(=O)(=O)N(C)c2ccc(F)cc2)c[nH]1 | -0.131 |
| Cn1ccnc1CN(CCCO)CC(F)(F)F | 5.68 |
| CC(NC(=O)Nc1nccs1)c1cccnc1 (centres undefined) | -8.81 |
| COc1cc2c(c(OC)c1OC)CCN(CCN1CCCCC1)CC2 | -15.7 |
| CC1COCCN1Cc1nc(Cc2ccccc2)no1 (centres undefined) | 5.17 |
| COCCOCC(=O)Nc1ccnn1-c1ccc(Cl)cc1 | -11.6 |
| O=C(Nc1ccc2c(c1)C(=O)NC2)c1ccc(S(=O)(=O)C(F)(F)F)cc1 | 36.9 |
| NC(=O)CNC(=O)c1ccc(CNCc2ccc(F)cc2F)cc1 | -43.4 |
| O=C(CN(Cc1ccccc1)CC1CCOCC1)NC(=O)NC1CC1 | -6.49 |
| CC(=O)NCc1nnn2c1CN(c1ncccn1)CCC2 | -107 |
| NC(=O)[C@H]1CCCN(c2nccc(-c3c[nH]nc3-c3cccnc3)n2)C1 | -5.89 |
| COc1cccc(OC)c1-c1ccnc2cc(CC(=O)NC(C)C)nn12 | -8.05 |
| CC(C)[C@H](NS(C)(=O)=O)C(=O)NCc1cc(-c2ccco2)nn1C | -10.5 |
| Cc1nccn1-c1ccc(NC(=O)C2CCCN2Cc2ccoc2)cc1 (centres undefined) | 0.184 |
| COCCn1c(=O)n(Cc2cccc(F)c2F)c2cc(C(=O)O)ccc21 | 9.15 |
| OC[C@@H]1CCCN1Cc1cn(C2CCN(C3CCCC3)CC2)nn1 | -3.73 |
| COc1nc2c(cc1C(=O)NCc1noc(-c3ccco3)n1)CCC2 | -6.04 |
| CC(C)(C)c1nc(CN(Cc2cccnc2)C2CN3CCC2CC3)no1 (centres undefined) | -4.09 |
| CN1CC2(CCCN(Cc3ccc(Oc4ccccc4)cc3)C2)OC1=O (centres undefined) | 15.8 |
| COc1ccc2[nH]c3c(c2c1)CN(c1cc(NCCO)nc(N)n1)CC3 | 8.75 |
| CSCC[C@@H](CO)Nc1ccc(-c2nc(C3CC3)no2)cn1 | 0.957 |
| CN1CCCN(c2cnn(Cc3ccncc3)c(=O)c2)CC1 | 6.75 |

| Compound | cytotoxicity at 10 µM [%] |
| --- | --- |
| COCc1cc(N2CCN(c3ccc(Cl)cn3)CC2)n2nccc2n1 | 8.89 |
| Oc1cc(CN2CCCCC2c2cccnc2)nc2c(F)cccc12 (centres undefined) | -6.88 |
| CNc1nc(C(=O)N2C[C@@H]3CCN(C)[C@@H]3C2)cs1 | -10.8 |
| CC(=O)N1CCC(C(=O)N2CCOC(CC3CCCCC3)C2)CC1 (centres undefined) | -13.7 |
| CCC(CC)NCC(C)Oc1cccnc1 (centres undefined) | 8.26 |
| N#Cc1cccc(Oc2ccc(CN3CCCC3)cc2Cl)n1 | -16 |
| Cc1ccc(CN2CCC3(CCCN(Cc4ccc(F)c(F)c4)C3)C2)o1 (centres undefined) | 9.39 |
| COc1cccc(OCCc2nc3c(cc2C(N)=O)CCC3)c1 | 7.32 |
| COc1ccc(C(=O)N2C[C@@H](NC(=O)N(C)C)[C@H](C(C)C)C2)c(OC)n1 | 3.6 |
| CCN1CCC(CC(=O)N(C)CC(=O)c2ccc(O)cc2)CC1 | 1.73 |
| Cc1nccc(N[C@H]2CN(C(=O)CCN3CCCC3=O)C[C@@H]2C(C)C)n1 | -6.3 |
| CC(C)[C@H]1CN(C2Cc3ccccc3C2)C[C@@H]1NS(C)(=O)=O | -16 |
| CN1CCN(Cc2ccc(-c3ccc(-c4ccn[nH]4)cc3)nc2)CC1 | 3.61 |
| Cc1cc(F)ccc1CN1CCCC(O)(CN2CCCC2)C1 (centres undefined) | -5.19 |
| Cc1ccccc1C(=O)N1CCOC2(CNCCOC2)C1 (centres undefined) | -16.5 |
| Cc1ccccc1C1(C(=O)NCCN2CCC(C)CC2)CCOCC1 | 3.57 |
| Cc1cnn(CCNCC(O)COc2ccc(F)cc2)c1 (centres undefined) | -1.76 |
| NC(=O)CN1CCCN(C(=O)Cc2ccc(Br)cc2)CC1 | -6.58 |
| CC(C)(O)CN1CCN(C(=O)c2sccc2C#N)CC1 | -7.3 |
| O=C(CCNC(=O)c1ccoc1)Nc1cc(F)cc(F)c1 | -7.41 |
| Cc1noc(C)c1CN1CCc2nn(C(C)C)c(=O)cc2C1 | -8.87 |
| N#Cc1ccc(S(=O)(=O)NC(=O)C2CC2)c(C(F)(F)F)c1 | -11.1 |

| Compound | cytotoxicity at 10 µM [%] |
| --- | --- |
| CC(C)n1cc(CN2CCCN(C(=O)c3cc(Cl)c[nH]3)CC2)cn1 | -10.9 |
| CCOc1ccc(Cl)cc1C1CCCCN1 (centres undefined) | 9.15 |
| c1c(CN2CCCC2)nc2n1CCN(C1CCOCC1)C2 | 0.641 |
| CS(=O)(=O)N1CC[C@H]2O[C@H](C(=O)NCCc3ccccn3)CC[C@H]21 | 8.5 |
| CC(C)(C)C(=O)N1C[C@H](c2ccsc2)[C@H]2CN(Cc3cccs3)CC[C@H]21 | 12.7 |
| O=C(CC1CC1)N1CCO[C@H]2[C@H](OCCCn3cccn3)CC[C@@H]21 | 6.23 |
| Cc1ccc(CN2CC3(CCN(C(=O)c4cscn4)C3)C2)o1 | 5.28 |
| O=C(NCC1CC1)[C@H]1C[C@@H]2CCN(CCc3ccccc3)C[C@H]2O1 | -75.5 |
| CN(C)CCN1CCOCC2(CCCN(C(=O)c3ccccn3)C2)C1 (centres undefined) | 6.67 |
| CC(C)N1CC[C@H]2[C@H](C[C@@H](Cn3cccn3)N2c2nccs2)C1 | 3.28 |
| O=C(C1CCCC1)N1C[C@@H]2CCN(c3cccnc3)C[C@@H]2C1 | -78.4 |
| CO[C@@H]1CCN(Cc2nccs2)C[C@@H]1Cc1cccc(C)c1 | -71.8 |
| Cc1noc(C)c1CN1Cc2cnn(C)c2C(COCC2CC2)C1 (centres undefined) | -76.5 |
| Cc1ccc(CN2CCCn3nnc(COCCN(C)C)c3C2)s1 | -114 |
| O=C(C[C@@H]1COC[C@H]2CN(Cc3cccnc3)C[C@@H]12)NCC1CC1 | 0.752 |
| COc1cccc(CN2CCc3nc4ccsc4c(=O)n3CC2)c1 | -26.5 |
| O=C(NC[C@]12COC[C@H]1CN(Cc1ccco1)C2)c1ccccc1 | -2.53 |
| CN(Cc1cccnc1)C[C@H]1OC[C@@H]2CCN(C(=O)C3CC3)C[C@@H]21 | -117 |
| c1cncc(COCc2cncc3c2CCN(Cc2ccoc2)C3)c1 | -109 |
| C=C1C(C)(C)[C@@H]2CC[C@]1(C(=O)N1CCC(n3cc(CO)nn3)CC1)C2 | -7.73 |
| CNC(=O)N1C[C@@H]2C[C@H](C(=O)Nc3cccnc3)[C@H](C1)O2 | -76.2 |
